{
  "source": "ChEMBL document CHEMBL1144337",
  "about": "“Discovery and structure-activity relationships of 2-benzylpyrrolidine-substituted aryloxypropanols as calcium-sensing receptor antagonists” (Bioorg Med Chem Lett, 2005)",
  "note": "pIC50: −log10 of the molar value.",
  "data": [
    {"system": "HEK293", "experiment": "Inhibitory concentration for the inhibition of intracellular [Ca2+] release in HEK cells by using FLIPR technology", "assay_type": "functional, cell-based", "conditions": "Homo sapiens", "outline": "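HEK cells over-expressing recombinant human calcium-sensing receptor. Intracellular Ca²⁺ release was stimulated with extracellular Ca²⁺, and inhibition by test compound was read by fluorescence on FLIPR. IC50 values are means of two experiments, with standard deviation reported.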", "values": [
      {"smiles": "N#Cc1c(Cl)cccc1OC[C@H](O)CN1CCC[C@H]1Cc1ccccc1O", "pIC50": 7.00},
      {"smiles": "N#Cc1c(Cl)cccc1OC[C@H](O)CN1CCCC1Cc1ccccc1", "note": "(stereo not given in full)", "pIC50": 6.46},
      {"smiles": "N#Cc1c(Cl)cccc1OC[C@H](O)CN1CC[C@@H](O)[C@H]1Cc1ccccc1", "pIC50": 5.85},
      {"smiles": "N#Cc1c(Cl)cccc1OC[C@H](O)CN1CC[C@H](F)[C@H]1Cc1ccccc1", "pIC50": 5.55},
      {"smiles": "N#Cc1c(Cl)cccc1OC[C@H](O)CN1CCC[C@@H]1Cc1ccccc1", "pIC50": "< 4.52"},
      {"smiles": "N#Cc1c(Cl)cccc1OC[C@H](O)CN1CCC[C@H]1Cc1ccccc1", "pIC50": 6.92},
      {"smiles": "COc1cccc(CC2CCN(C[C@@H](O)COc3cccc(Cl)c3C#N)CC2)c1", "pIC50": 6.19},
      {"smiles": "COc1ccc(C[C@@H]2CCCN2C[C@@H](O)COc2cccc(Cl)c2C#N)cc1OC", "pIC50": 6.39},
      {"smiles": "COc1ccccc1C[C@@H]1CCCN1C[C@@H](O)COc1cccc(Cl)c1C#N", "pIC50": "< 4.52"},
      {"smiles": "CN(C)c1ccc(C[C@@H]2CCCN2C[C@@H](O)COc2cccc(Cl)c2C#N)cc1", "pIC50": 5.72},
      {"smiles": "N#Cc1c(Cl)cccc1OC[C@H](O)CN1CCCCC1Cc1ccccc1", "note": "(stereo not given in full)", "pIC50": "< 4.52"},
      {"smiles": "N#Cc1c(Cl)cccc1OC[C@H](O)CN1CCC[C@H]1Cc1ccc(O)cc1", "pIC50": "< 4.52"},
      {"smiles": "N#Cc1c(Cl)cccc1OC[C@H](O)CN1CCCC(Cc2ccccc2)C1", "note": "(stereo not given in full)", "pIC50": "< 4.52"},
      {"smiles": "COc1cccc(C(O)[C@@H]2CCCN2C[C@@H](O)COc2cccc(Cl)c2C#N)c1", "note": "(stereo not given in full)", "pIC50": "< 4.52"},
      {"smiles": "N#Cc1c(Cl)cccc1OC[C@H](O)CN1CCC(F)(F)[C@H]1Cc1ccccc1", "pIC50": "< 4.52"},
      {"smiles": "N#Cc1c(Cl)cccc1OC[C@H](O)CN1CCC(Cc2ccccc2)C1", "note": "(stereo not given in full)", "pIC50": 5.00},
      {"smiles": "N#Cc1c(Cl)cccc1OC[C@H](O)CN1CCC[C@H]1Cc1cccc(F)c1", "pIC50": 6.82},
      {"smiles": "CC(C)(Cc1ccc2ccccc2c1)NC[C@@H](O)COc1cccc(Cl)c1C#N", "pIC50": 7.10},
      {"smiles": "COc1ccc(C[C@@H]2CCCN2C[C@@H](O)COc2cccc(Cl)c2C#N)cc1", "pIC50": 6.70},
      {"smiles": "N#Cc1c(Cl)cccc1OC[C@H](O)CN1CCC[C@H]1C(O)c1cccc(F)c1", "note": "(stereo not given in full)", "pIC50": 5.64},
      {"smiles": "N#Cc1c(Cl)cccc1OC[C@H](O)CN1CCC(Cc2ccccc2)CC1", "pIC50": 5.66},
      {"smiles": "N#Cc1c(Cl)cccc1OC[C@H](O)CN1CCC(Cc2cc(F)ccc2F)CC1", "pIC50": 5.68},
      {"smiles": "COc1cccc(C[C@@H]2CCCN2C[C@@H](O)COc2cccc(Cl)c2C#N)c1", "pIC50": 6.89},
      {"smiles": "COc1ccc(CC2CCN(C[C@@H](O)COc3cccc(Cl)c3C#N)CC2)cc1", "pIC50": "< 4.52"}
    ]},
    {"biological_target": "Voltage-gated inwardly rectifying potassium channel KCNH2 (Homo sapiens, UniProt Q12809)", "sequence (Q12809 whole entry)": "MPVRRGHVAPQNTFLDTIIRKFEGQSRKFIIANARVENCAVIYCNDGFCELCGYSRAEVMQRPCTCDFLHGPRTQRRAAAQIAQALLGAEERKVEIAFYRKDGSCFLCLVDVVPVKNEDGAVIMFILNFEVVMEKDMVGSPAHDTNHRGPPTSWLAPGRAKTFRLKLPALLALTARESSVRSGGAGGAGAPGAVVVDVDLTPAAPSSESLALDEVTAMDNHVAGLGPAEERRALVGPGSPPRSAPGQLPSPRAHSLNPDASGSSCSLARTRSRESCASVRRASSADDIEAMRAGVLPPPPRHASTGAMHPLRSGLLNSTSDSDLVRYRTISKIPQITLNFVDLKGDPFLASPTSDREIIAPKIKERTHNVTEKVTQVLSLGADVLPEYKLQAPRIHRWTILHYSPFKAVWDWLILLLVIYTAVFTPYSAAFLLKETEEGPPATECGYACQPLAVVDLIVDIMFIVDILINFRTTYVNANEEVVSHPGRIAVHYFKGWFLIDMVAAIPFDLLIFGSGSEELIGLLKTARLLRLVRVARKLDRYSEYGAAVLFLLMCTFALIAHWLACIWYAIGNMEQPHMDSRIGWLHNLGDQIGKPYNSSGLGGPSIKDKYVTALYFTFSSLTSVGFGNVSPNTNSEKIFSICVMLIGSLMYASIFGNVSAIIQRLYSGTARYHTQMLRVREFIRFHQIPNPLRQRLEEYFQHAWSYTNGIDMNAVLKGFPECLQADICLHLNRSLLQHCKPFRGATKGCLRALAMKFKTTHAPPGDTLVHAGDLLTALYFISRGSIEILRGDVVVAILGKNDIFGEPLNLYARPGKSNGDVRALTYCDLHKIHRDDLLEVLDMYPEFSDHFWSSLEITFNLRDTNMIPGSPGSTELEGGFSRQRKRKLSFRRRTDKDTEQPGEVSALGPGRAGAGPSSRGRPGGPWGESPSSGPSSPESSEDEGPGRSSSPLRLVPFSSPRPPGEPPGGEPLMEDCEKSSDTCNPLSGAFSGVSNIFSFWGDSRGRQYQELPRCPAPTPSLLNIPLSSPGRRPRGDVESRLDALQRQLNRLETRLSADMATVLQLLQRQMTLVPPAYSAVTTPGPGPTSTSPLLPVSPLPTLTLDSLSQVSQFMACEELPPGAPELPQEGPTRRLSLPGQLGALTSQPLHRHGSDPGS", "experiment": "Inhibitory concentration against human Kv11.1 ERG potassium channel", "conditions": "not given", "outline": "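Inhibition of hERG K+ current, measured by a patch-clamp assay, reported as an IC50.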", "values": [
      {"smiles": "CC(C)(Cc1ccc2ccccc2c1)NC[C@@H](O)COc1cccc(Cl)c1C#N", "pIC50": 6.71}
    ]}
  ]
}
